Measurements published in paper PMC6930338 (Journal of autoimmunity, 2019).
Numbering of substitutions follows the chain as printed. pIC50: −log10 of the molar value. Where no end group is shown, it is not given here.

Legend:
HLA-DRB1*04:01-*04:13 = HLA-DRB1*04:01-*04:13 (Homo sapiens, UniProt P01903+P01911, A100K/A169T/F76Y/I96L/K127E/L162R/M171V/N62H/P40V/Q125Y/R42H/S133A/S149N/S66Y/V115G/V209L/W38E); assay: In vitro competitive peptide binding to purified MHC class II
[1] = biological target: T1, HLA-DPA1*01:03/ HLA-DPB1*04:02 (Homo sapiens, UniProt P04440+P20036, A65V/A84D/A85E/L207M); assay: as above
T1 sequence (P20036 29-260): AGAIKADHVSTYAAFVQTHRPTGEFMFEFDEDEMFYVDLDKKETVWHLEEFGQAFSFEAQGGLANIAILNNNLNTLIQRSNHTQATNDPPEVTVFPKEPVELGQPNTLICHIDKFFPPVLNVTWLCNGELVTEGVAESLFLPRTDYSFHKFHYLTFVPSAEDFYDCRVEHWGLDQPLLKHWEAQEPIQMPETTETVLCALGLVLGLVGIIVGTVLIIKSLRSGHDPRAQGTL
T1 sequence (P04440 30-258 A65V/A84D/A85E): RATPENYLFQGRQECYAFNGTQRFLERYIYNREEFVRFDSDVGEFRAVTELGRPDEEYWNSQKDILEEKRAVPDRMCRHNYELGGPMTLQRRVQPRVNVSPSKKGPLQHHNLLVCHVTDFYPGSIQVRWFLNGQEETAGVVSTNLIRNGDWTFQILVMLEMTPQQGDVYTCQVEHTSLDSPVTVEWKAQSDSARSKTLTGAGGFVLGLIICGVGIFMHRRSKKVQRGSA

[2] = biological target: T2, HLA-DPA1*01:03/ HLA-DPB1*04:01 (Homo sapiens, UniProt P04440+P20036); assay: In vitro competitive peptide binding to purified MHC class II
T2 sequence (P20036 29-260): T1 sequence (P20036 29-260)
T2 sequence (P04440 30-258): T1 sequence (P04440 30-258 A65V/A84D/A85E) with V36A, D55A, E56A
Outline: (§1)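 Candidate MPO peptides were picked by IEDB in silico prediction and then tested in vitro. Each peptide's inhibition of binding of a high-affinity radiolabeled peptide to purified HLA-DPB1*04:01 or HLA-DRB4*01:01 class II molecules was measured.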

[3] = biological target: HLA-DRB5*01:01/ *01:02/ *02:02 (Homo sapiens, UniProt P01903+Q30154); assay: In vitro competitive peptide binding to purified MHC class II
HLA-DRB1*03:04/ *03:07 = HLA-DRB1*03:04/ *03:07 (Homo sapiens, UniProt P01903+P01911, A100K/A102G/A103R/A169T/F55Y/I96L/K41T/L162R/M171V/P40S/Q125H/Q178H/Q39Y/R42S/T106N/T262R/W38E/Y61H); assay: as above
HLA-DRB4*01:01/ *01:03 = HLA-DRB4*01:01/ *01:03 (Homo sapiens, UniProt P01903+P13762, G164S); assay: In vitro competitive peptide binding to purified MHC class II
Outline: as §1

[4] = Peptide solubility noted during ELISA optimization; format: physicochemical; details: qualitative; follow-up testing and optimization of ELISA

Molecule | pIC50 (HLA-DRB1*04:01-*04:13) | pIC50 [1] | pIC50 [2] | pIC50 [3] | pIC50 (HLA-DRB1*03:04/ *03:07) | pIC50 (HLA-DRB4*01:01/ *01:03) | Solubility compared with MPO447–459 [4]
MPELTSMHTLLLREH [MPO409–423] | 7.80 | 6.08 | 6.39 | 7.09 | 4.96 | 6.66 | –
PILRGLMATPAKLNR [MPO545–559] | 8.10 | 5.61 | 4.92 | 7.54 | 4.48 | 7.17 | –
PRWDGERLYQEARKIVGAMV [MPO435–454] | – | – | 5.98 | – | – | 6.60 | –
PVAATRTAVRAADYL [MPO105–119] | 6.36 | 5.21 | 5.15 | 6.49 | 4.84 | 6.06 | –

Results, then the molecule that gave them:

pIC50 (HLA-DRB1*04:01-*04:13) | pIC50 [1] | pIC50 [2] | pIC50 [3] | pIC50 (HLA-DRB1*03:04/ *03:07) | pIC50 (HLA-DRB4*01:01/ *01:03) | Solubility compared with MPO447–459 [4] | Molecule
8.70 | 5.87 | 5.25 | 8.30 | 5.53 | 6.14 | – | CC[C@H](C)[C@H](NC(=O)[C@H](CCCNC(=N)N)NC(=O)[C@@H]1CCCN1)C(=O)N[C@@H](C)C(=O)N[C@@H](CC(N)=O)C(=O)N[C@H](C(=O)N[C@@H](Cc1ccccc1)C(=O)N[C@H](C(=O)N[C@@H](CC(N)=O)C(=O)N[C@@H](C)C(=O)N[C@@H](Cc1ccccc1)C(=O)N[C@@H](CCCNC(=N)N)C(=O)N[C@@H](Cc1ccc(O)cc1)C(=O)NCC(=O)N[C@@H](Cc1c[nH]cn1)C(=O)O)[C@@H](C)O)C(C)C [MPO488–502]
5.38 | 6.04 | 5.96 | 5.93 | 4.15 | 6.42 | – | DQERSLMFMQWGQLL [MPO245–259]
6.03 | 4.71 | 4.27 | 5.84 | 4.51 | 5.03 | – | GEKLYQEARKIVGAM [MPO413–427, reference compound]
– | – | 7.42 | – | – | 7.77 | – | IKAVRIYIGDVMRQT [MPO447–461scramble, reference compound]
7.34 | 7.13 | 7.01 | 5.92 | 4.86 | 6.62 | improved solubility | RKIVGAMVQIITYRD [MPO447–461]
